In brackets after ≈: the same amount, converted by molar mass. Activity calls are given as the source filed them. The rule behind the calls is not given here.
How the values were obtained:
Plasmodium falciparum [1] = assay: Antimalarial activity against Plasmodium falciparum D6; format: functional, organism-based
In short: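 Drug susceptibility in vitro by modified Desjardins method with Milhous modifications. Read-out is parasite incorporation of radiolabelled hypoxanthine. Mefloquine and chloroquine were run in parallel as positive controls.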

A549 = assay: Cytotoxicity against human A549 cells by SRB assay; format: functional; settings: for EC50: Homo sapiens, A549, read-out: ED50 (the source's name)
In short: (§1)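 Sulforhodamine B assay on human lung (A549) and breast (MCF-7) cancer cell lines; ED50 taken as the compound concentration giving 50% reduction in absorbance at 562 nm relative to untreated cells.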

MCF7 = assay: Cytotoxicity against human MCF7 cells by SRB assay; format: functional; settings: for EC50: Homo sapiens, MCF7, read-out: ED50 (the source's name); in short: as §1
Plasmodium falciparum [2] = assay: Antimalarial activity against Plasmodium falciparum W2; format: functional, organism-based
In short: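 In vitro drug susceptibility measured by parasite incorporation of radiolabeled hypoxanthine (modified Desjardins method); mefloquine and chloroquine run in parallel as positive controls.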

Row | Compound | IC50 (Plasmodium falciparum [1]) [µg/mL] | EC50 (A549) [µg/mL] | EC50 (MCF7) [µg/mL] | IC50 (Plasmodium falciparum [2]) [µg/mL] | inhibition (INH) (A549) [%] | Activity (A549) | inhibition (INH) (MCF7) [%]
1 | COc1c(O)c2nccc3c4ccccc4n(c1=O)c23 [PICRASIDINE Q] | 2.96 (≈ 11.1 µM) | 16.2 (≈ 60.8 µM) | 18.1 (≈ 68 µM) | 3.52 (≈ 13.2 µM) |  |  | 
2 | COc1ccc2c3ccnc4ccc(=O)n(c2c1)c43 |  | < 2.5 | 4.5 (≈ 18 µM) |  | 55 |  | 
3 | O=C(O)CCc1nccc2c1[nH]c1ccccc12 |  |  | > 20 |  |  | inactive | 8
4 | COc1ccc2c(c1)[nH]c1c(CCC(=O)O)nccc12 |  | > 20 | > 20 |  | 7 |  | 15
5 | COc1ccc2c3cc[n+]([O-])c4ccc(=O)n(c2c1)c34 |  | 18.5 (≈ 69.5 µM) | 18.9 (≈ 71 µM) |  |  |  | 
6 | O=c1ccc2nccc3c4ccc(O)cc4n1c23 |  | 10 (≈ 42.3 µM) | 19.6 (≈ 83 µM) | 2.34 (≈ 9.89 µM) |  |  | 
7 | O=c1ccc2nccc3c4ccccc4n1c23 [CANTHIN-6-ONE] |  | 3.6 (≈ 16.3 µM) | 7.3 (≈ 33.1 µM) | 2.24 (≈ 10.2 µM) |  |  | 

— ChEMBL document CHEMBL1147231, “Cytotoxic and antimalarial beta-carboline alkaloids from the roots of Eurycoma longifolia” (J Nat Prod, 2003)
